Test results as given in publication PMC9321909 (British Journal of Haematology, 2022).

Tested on: relapsed/refractory B‐cell malignancies
Experiment: Anti-tumour activity assessment by disease-specific tumour response criteria
Assay type: in vivo, human (Chinese patients)
Method in brief: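 Oral test compound at 320 mg QD or 160 mg BID until progression or unacceptable toxicity. Investigators assessed response every 12 weeks for one year after the first dose, then every 24 weeks. Criteria were iwCLL for CLL, NCI Working Group NHL criteria for SLL, FL, MZL and MCL, and International Workshops on WM criteria for WM. 95% CIs for rates were computed by Clopper–Pearson.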

[1] = part I, 160 mg BID, CLL/SLL (n = 5)
[2] = part I, 160 mg BID, NHL (n = 5)
[3] = part I, 160 mg BID, Total (N = 11)
[4] = part I, 320 mg QD, CLL/SLL (n = 4)
[5] = part I, 320 mg QD, Total (N = 10)

C=CC(=O)N1CCC([C@@H]2CCNc3c(C(N)=O)c(-c4ccc(Oc5ccccc5)cc4)nn32)CC1 [zanubrutinib]
Best overall response: CR (CLL/SLL (n = 9)): 3 (33.3) n (%)
Best overall response: CRi (CLL/SLL (n = 9)): 0 (0.0) n (%)
Best overall response: Discontinued prior to first assessment (CLL/SLL (n = 9)): 0 (0.0) n (%)
Best overall response: MR (CLL/SLL (n = 9)): 0 (0.0) n (%)
Best overall response: PD (CLL/SLL (n = 9)): 0 (0.0) n (%)
Best overall response: PR (CLL/SLL (n = 9)): 5 (55.6) n (%)
Best overall response: PR‐L (CLL/SLL (n = 9)): 1 (11.1) n (%)
Best overall response: Stable disease (CLL/SLL (n = 9)): 0 (0.0) n (%)
Best overall response: VGPR (CLL/SLL (n = 9)): 0 (0.0) n (%)
Complete response rate (CLL/SLL (n = 9)): 3 (33.3) n (%)
Overall response rate (CLL/SLL (n = 9)): 9 (100.0) n (%)
Partial response rate (PR or better) (CLL/SLL (n = 9)): 8 (88.9) n (%)
median PFS (CLL/SLL patients): 44.3 months
Best overall response: CR (FL (n = 26)): 4 (15.4) n (%)
Best overall response: CRi (FL (n = 26)): 0 (0.0) n (%)
Best overall response: Discontinued prior to first assessment (FL (n = 26)): 3 (11.5) n (%)
Best overall response: MR (FL (n = 26)): 0 (0.0) n (%)
Best overall response: PD (FL (n = 26)): 4 (15.4) n (%)
Best overall response: PR (FL (n = 26)): 8 (30.8) n (%)
Best overall response: PR‐L (FL (n = 26)): 0 (0.0) n (%)
Best overall response: Stable disease (FL (n = 26)): 7 (26.9) n (%)
Best overall response: VGPR (FL (n = 26)): 0 (0.0) n (%)
Complete response rate (FL (n = 26)): 4 (15.4) n (%)
Overall response rate (FL (n = 26)): 12 (46.2) n (%)
Partial response rate (PR or better) (FL (n = 26)): 12 (46.2) n (%)
Best overall response: CR (MCL (n = 2)): 1 (50.0) n (%)
Best overall response: CRi (MCL (n = 2)): 0 (0.0) n (%)
Best overall response: Discontinued prior to first assessment (MCL (n = 2)): 0 (0.0) n (%)
Best overall response: MR (MCL (n = 2)): 0 (0.0) n (%)
Best overall response: PD (MCL (n = 2)): 0 (0.0) n (%)
Best overall response: PR (MCL (n = 2)): 0 (0.0) n (%)
Best overall response: PR‐L (MCL (n = 2)): 0 (0.0) n (%)
Best overall response: Stable disease (MCL (n = 2)): 1 (50.0) n (%)
Best overall response: VGPR (MCL (n = 2)): 0 (0.0) n (%)
Complete response rate (MCL (n = 2)): 1 (50.0) n (%)
Overall response rate (MCL (n = 2)): 1 (50.0) n (%)
Partial response rate (PR or better) (MCL (n = 2)): 1 (50.0) n (%)
Best overall response: CR (MZL (n = 5)): 0 (0.0) n (%)
Best overall response: CRi (MZL (n = 5)): 0 (0.0) n (%)
Best overall response: Discontinued prior to first assessment (MZL (n = 5)): 2 (40.0) n (%)
Best overall response: MR (MZL (n = 5)): 0 (0.0) n (%)
Best overall response: PD (MZL (n = 5)): 0 (0.0) n (%)
Best overall response: PR (MZL (n = 5)): 0 (0.0) n (%)
Best overall response: PR‐L (MZL (n = 5)): 0 (0.0) n (%)
Best overall response: Stable disease (MZL (n = 5)): 3 (60.0) n (%)
Best overall response: VGPR (MZL (n = 5)): 0 (0.0) n (%)
Complete response rate (MZL (n = 5)): 0 (0.0) n (%)
Overall response rate (MZL (n = 5)): 0 (0.0) n (%)
Partial response rate (PR or better) (MZL (n = 5)): 0 (0.0) n (%)
Best overall response: CR (Total (N = 44)): 8 (18.2) n (%)
Best overall response: CRi (Total (N = 44)): 0 (0.0) n (%)
Best overall response: Discontinued prior to first assessment (Total (N = 44)): 5 (11.4) n (%)
Best overall response: MR (Total (N = 44)): 0 (0.0) n (%)
Best overall response: PD (Total (N = 44)): 4 (9.1) n (%)
Best overall response: PR (Total (N = 44)): 14 (31.8) n (%)
Best overall response: PR‐L (Total (N = 44)): 1 (2.3) n (%)
Best overall response: Stable disease (Total (N = 44)): 12 (27.3) n (%)
Best overall response: VGPR (Total (N = 44)): 0 (0.0) n (%)
Complete response rate (Total (N = 44)): 8 (18.2) n (%)
Overall response rate (Total (N = 44)): 23 (52.3) n (%)
Partial response rate (PR or better) (Total (N = 44)): 22 (50.0) n (%)
Best overall response: CR (WM (n = 2)): 0 (0.0) n (%)
Best overall response: CRi (WM (n = 2)): 0 (0.0) n (%)
Best overall response: Discontinued prior to first assessment (WM (n = 2)): 0 (0.0) n (%)
Best overall response: MR (WM (n = 2)): 0 (0.0) n (%)
Best overall response: PD (WM (n = 2)): 0 (0.0) n (%)
Best overall response: PR (WM (n = 2)): 1 (50.0) n (%)
Best overall response: PR‐L (WM (n = 2)): 0 (0.0) n (%)
Best overall response: Stable disease (WM (n = 2)): 1 (50.0) n (%)
Best overall response: VGPR (WM (n = 2)): 0 (0.0) n (%)
Complete response rate (WM (n = 2)): 0 (0.0) n (%)
Overall response rate (WM (n = 2)): 1 (50.0) n (%)
Partial response rate (PR or better) (WM (n = 2)): 1 (50.0) n (%)
complete response rate (CRR) (all 44 patients): 18.2%
overall response rate (ORR) (all 44 patients): 52.3%
median PFS (all patients): 16.4 months
median DOR (PR‐L or better) (all responders): 13.9 months
median time to response (all subtypes, responders (n = 23)): 2.8 months
Complete response rate [1]: 2 (40.0) n (%)
Overall response rate [1]: 5 (100.0) n (%)
Partial response rate (PR or better) [1]: 4 (80.0) n (%)
Complete response rate [2]: 1 (20.0) n (%)
Overall response rate [2]: 3 (60.0) n (%)
Partial response rate (PR or better) [2]: 3 (60.0) n (%)
Complete response rate [3]: 3 (27.3) n (%)
Overall response rate [3]: 8 (72.7) n (%)
Partial response rate (PR or better) [3]: 7 (63.6) n (%)
Complete response rate (part I, 160 mg BID, WM (n = 1)): 0 (0.0) n (%)
Overall response rate (part I, 160 mg BID, WM (n = 1)): 0 (0.0) n (%)
Partial response rate (PR or better) (part I, 160 mg BID, WM (n = 1)): 0 (0.0) n (%)
Complete response rate [4]: 1 (25.0) n (%)
Overall response rate [4]: 4 (100.0) n (%)
Partial response rate (PR or better) [4]: 4 (100.0) n (%)
Complete response rate (part I, 320 mg QD, NHL (n = 5)): 1 (20.0) n (%)
Overall response rate (part I, 320 mg QD, NHL (n = 5)): 3 (60.0) n (%)
Partial response rate (PR or better) (part I, 320 mg QD, NHL (n = 5)): 3 (60.0) n (%)
Complete response rate [5]: 2 (20.0) n (%)
Overall response rate [5]: 8 (80.0) n (%)
Partial response rate (PR or better) [5]: 8 (80.0) n (%)
Complete response rate (part I, 320 mg QD, WM (n = 1)): 0 (0.0) n (%)
Overall response rate (part I, 320 mg QD, WM (n = 1)): 1 (100.0) n (%)
Partial response rate (PR or better) (part I, 320 mg QD, WM (n = 1)): 1 (100.0) n (%)
Study day at disease progression (patient 101 016, FL): Day 162
Study day at disease progression (patient 102 002, CLL): Day 672
BOR by investigator (patient 102 004, WM): Stable disease
Study day at disease progression (patient 102 004, WM): Day 336
BOR by investigator (patient 102 006, CLL): PR‐L
Study day at disease progression (patient 102 006, CLL): Day 1345
CRR (patients with CLL/SLL): 33.3%
median overall survival (total population): not reached
